M4 PAM: positive allosteric modulators of human muscarinic M4 receptor; CHO-K1 hM4/Gqi5, Fluo-8 calcium fluorescence, ACh EC20; 0% = ACh EC20, 100% = maximal ACh; activation, % at 3 µM; 360,000 tested, 0.4% active;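 active = activation above its plate's cutoff, the mean activation of sample wells plus 3 SD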
Target sequence (P08173 whole entry, looked up): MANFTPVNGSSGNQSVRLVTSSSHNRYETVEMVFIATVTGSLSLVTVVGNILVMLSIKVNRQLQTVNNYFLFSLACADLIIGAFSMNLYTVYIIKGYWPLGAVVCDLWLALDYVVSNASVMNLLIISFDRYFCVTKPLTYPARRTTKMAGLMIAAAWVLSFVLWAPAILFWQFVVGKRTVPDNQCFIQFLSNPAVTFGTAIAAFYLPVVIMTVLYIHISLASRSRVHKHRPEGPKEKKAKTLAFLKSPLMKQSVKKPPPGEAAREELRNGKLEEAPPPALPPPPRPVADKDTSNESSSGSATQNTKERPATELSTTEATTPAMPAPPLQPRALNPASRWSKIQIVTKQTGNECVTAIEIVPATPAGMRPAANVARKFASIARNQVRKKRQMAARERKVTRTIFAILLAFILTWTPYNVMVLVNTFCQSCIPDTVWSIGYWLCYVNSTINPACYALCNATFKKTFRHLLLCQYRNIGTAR
CHRM4 antagonist: antagonists of human muscarinic M4 receptor (CHRM4); CHO-hM4 cells, ACh EC80, Fluo-8 calcium fluorescence; P08173; AID 624125; inhibition, % at 3 µM; 360,000 tested, 0.73% active;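 active = inhibition above its plate's cutoff, the mean inhibition of sample wells plus 3 SD, cut at about 27% in these data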
CHRM5 PAM: CHRM5 positive allosteric modulation; P08912; CHO-K1 hM5, Fluo-8 calcium, ACh EC20 PAM; 0% = ACh EC20, 100% = ACh EC100; activation, % at 3 µM; 360,000 tested, 0.3% active; AID 624038;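 active = activation above the run cutoff, the mean activation of all test compounds plus 3 SD, cut at about 18% in these data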
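Assay system: CHO-K1 hM5 cells / Incubation: Fluo-8 loading 80 min at 37 °C plus 30 min room temperature / Technique: Fluo-8 calcium dye fluorescence, kinetic read / Repeats: single replicate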
CHRM5 antagonist: blocks acetylcholine activation of human M5 receptor. inhibition, % at 3 µM. 360,000 tested, 0.59% active. CHO-hM5 cells, Fluo-8 calcium fluorescence, ACh EC80;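 active = inhibition above a per-plate cutoff, the mean of that plate's test compounds plus 3 SD, cut at about 27% in these data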
CHRM4 agonist: CHRM4 agonism in calcium assay | P08173 | CHO-K1 hM4/Gqi5, Fluo-8 calcium fluorescence; vehicle 0%, full acetylcholine response 100% | activation, % at 3 µM | 360,000 tested, 0.14% active;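 active = activation above the run mean over all test wells plus 3 SD, cut at about 32% in these data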;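 also: peak over basal fluorescence ratio per well then scaled between controls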
M5 ag: agonists of human muscarinic M5 receptor (CHRM5); P08912; AID 624037; 360,000 tested, 0.19% active; activation, % at 3 µM; CHO-K1 hM5 cells, Fluo-8 calcium fluorescence; 0% DMSO wells, 100% maximal acetylcholine response;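 active = activation above the run's mean over test compounds plus 3 SD, cut at about 23% in these data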;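 also: signal is peak over basal fluorescence ratio across the kinetic read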
Numbers stand for hits; . = inactive. Most compounds without a hit are left out; they make up all but 1.9% or so of the library.

SMILES | M4 PAM | CHRM4 antagonist | CHRM5 PAM | CHRM5 antagonist | CHRM4 agonist | M5 ag
CCCN(CC(=O)Nc1ccccc1C)C(=O)c1cccc(S(=O)(=O)N2CCc3ccccc3C2)c1 | . | . | . | 28 | . | .
COc1ccc(-c2cc(C(=O)Nc3cc(C)nn3-c3ccccc3)no2)cc1 | 18 | . | . | . | . | .
COC(=O)[C@@]12C[C@@H](CC(=O)N3CCN(C(=O)c4ccco4)CC3)C(=O)N(CCc3ccc(OC)c(OC)c3)C1=CCC(C)(C)C2 | . | . | . | . | . | .
Cc1cc(Nc2nc3ccccc3[nH]c2=O)n(-c2ccccc2)n1 | . | . | 23 | . | . | .
COc1ccc(OC)c(NC(=O)C2(C)CCN2Cc2ccccc2OC(F)F)c1 (stereo unspecified) | . | . | . | . | . | .
CCCCc1ccc(/C=C2/C(=O)ON=C2c2ccccc2)s1 | 26.6 | . | . | . | . | .
Cc1ccc(-c2csc(NC(=O)c3ccco3)n2)cc1C | . | . | . | . | . | 26
Cc1ccc2oc(=O)n(Cc3ccc(F)cc3)c2c1 | . | . | . | . | . | .
COc1ccccc1OCc1ccc(C(=O)N2CCOCC2)o1 | . | . | . | . | . | .
c1ccc2oc(SCc3cn4ccsc4n3)nc2c1 | . | 38 | . | . | . | .
CCOC(=O)C1CCCN(c2c(C(=O)c3ccccc3)cnc3ccc(OC)cc23)C1 (stereo unspecified) | . | . | . | . | . | 32
CC(C)(C)S(=O)(=O)c1cnc(N2CCCCC2)nc1N | . | . | . | . | . | .
CC[N+](C)(CC)CCOC(=O)C(O)(c1ccccc1)C1CCCCC1 (stereo unspecified) | . | 98.7 | . | 98.0 | . | .
Cc1ccc(N(C)S(=O)(=O)c2cccc(C(=O)NCCCN3CCCC3=O)c2)cc1 | . | . | . | . | . | .
COc1ccc(Cc2nnc(NC(=O)CSc3ccc(C)cc3)s2)cc1OC | . | . | . | . | 95 | 74
CCC1([N+](=O)[O-])COC(c2ccc(Cl)cc2)OC1 (stereo unspecified) | 27 | . | . | . | . | .
CC(C)(C)NC(=O)C(c1cc2ccccc2o1)n1c(=O)c(-c2ccco2)nc2ccccc21 (stereo unspecified) | . | . | . | . | . | .
O=C(C[n+]1ccccc1)N1c2ccccc2Sc2ccccc21 | . | 99 | . | 98 | . | .
CC1(c2ccc(Cl)cc2)NC(=O)N(CC(=O)N2CCc3ccccc32)C1=O (stereo unspecified) | . | . | . | . | 37.5 | 40.0
C=C[C@@H]1c2cc(C)ccc2N(S(=O)(=O)c2ccc(C)cc2)[C@H](c2ccccc2)C1(C#N)C#N | . | . | 19 | . | . | .
Nc1c(C(=O)O)sc2nc(-c3ccccc3)cc(-c3ccc(F)cc3)c12 | . | . | 20.6 | . | . | .
CSc1cccc(NC(=S)N(CCN(C)C)C(C)c2ccccn2)c1 (stereo unspecified) | . | 33 | . | . | . | .
O=C(/C=C/c1ccccc1Cl)N1CCOCC1 | . | . | . | . | . | .
Cc1ccc(NS(=O)(=O)c2ccc(-n3cccn3)cc2)cc1F | . | . | . | . | . | .
COc1ccc(/C=C(/NC(=O)c2ccc([N+](=O)[O-])cc2)C(=O)NC(C)(C)C)cc1 | . | . | . | . | . | .
SMILES | M4 PAM | CHRM4 antagonist | CHRM5 PAM | CHRM5 antagonist | CHRM4 agonist | M5 ag
COc1cccc(N2CCN(CC(=O)Nc3ccc(-n4cnnn4)cc3)CC2)c1 | . | . | . | . | . | .
N#CCCN(Cc1cccnc1)CN1C(=O)c2ccccc2C1=O | . | . | . | . | . | .
CC1(CN2CCCC2)CCC(NC(=O)C(c2ccccc2)c2ccccc2)C(C)(C)O1 (stereo unspecified) | . | . | . | . | . | .
COc1cccc(CN(C)C(=O)COc2cccc3c2OC(C)(C)C3)c1OC | 22 | . | . | . | . | .
CC(NC(=O)c1cccc2c1Oc1ccccc1S2)C(=O)O (stereo unspecified) | . | . | . | . | . | .
C(=C1c2ccccc2-c2ccccc21)c1ccncc1 | . | . | . | . | . | .
COc1ccc(/C=C/C(=O)NC(=S)N2CCN(c3ccccn3)CC2)cc1OC | . | . | . | . | . | .
COc1ccc(N2C(=O)CSC2c2ccc(F)c(F)c2)cc1 (stereo unspecified) | . | . | . | . | . | .
O=C(NCCN1CCOCC1)c1ccc(Cl)c(S(=O)(=O)NCc2ccccc2)c1 | 22 | . | . | . | . | .
Cc1ccc(C)n1-c1ccc(C(=O)NCc2ccncc2)cc1 | . | . | . | . | . | .
COc1cc(/C=C/C(=O)OCC(=O)c2ccc(OC(F)F)cc2)ccc1O | . | . | . | . | . | 27
CC1CCCN(CCOc2ccc(Br)cc2)C1 (stereo unspecified) | . | . | . | . | . | .
FC(F)(F)Oc1ccccc1C(c1nnnn1C1CCCC1)N1CCN(C/C=C/c2ccccc2)CC1 (stereo unspecified) | . | . | . | 64 | . | .
Cc1cc(-c2cc(-c3ccccc3)on2)nc(NCC2CC2)n1 | 29 | . | . | . | . | .
Cc1ccc(-c2csc3ncn(C(C)C(=O)O)c(=O)c23)cc1 (stereo unspecified) | . | . | . | . | . | .
CC(C)C(=O)Nc1cccc(C(=O)N2CCCCC2C)c1 (stereo unspecified) | . | . | 21 | . | . | .
CCC(C)(C)c1ccc(OCCCC[n+]2ccccc2)c(C(C)(C)CC)c1 | . | . | . | . | . | .
Cc1ccc2c(c1)[C@H]1[C@H](CO2)[C@H](c2ccccc2)[C@]2(C)C(=O)Nc3ccc(Cl)cc3C(=O)N12 | . | . | . | . | . | .
N#Cc1ccccc1/C=C/C(=O)N1CCOCC1 | . | . | . | . | . | 34
Cc1cc(C(F)F)n2nc(C(=O)Nc3cc(C)on3)nc2n1 | 28 | . | . | . | . | .
Cc1ccccc1N(CC(=O)N1CCc2ccccc2C1)S(C)(=O)=O | . | . | . | . | . | .
CCCCNC(=O)NS(=O)(=O)c1ccc(C)cc1 | . | . | . | . | . | .
COCCNC(=O)C1(C)CCCN(CCOc2ccc(Cl)cc2)C1 (stereo unspecified) | . | . | . | . | . | .
C/C(=N/NC(=O)c1cc(-c2ccccc2)nc2c(Cl)cccc12)c1cccnc1 | 26 | . | 25 | . | . | .
Cc1ccc(/C=N/NC(=O)c2cccnc2)s1 | . | . | . | . | . | .
CCOc1ccc(NC(=O)Cn2nnc(-c3ccc(C(N)=O)cc3)n2)cc1S(=O)(=O)N1CCCC1 | . | . | . | . | . | .
